Measured values as given in ChEMBL document CHEMBL1141702 (Bioorg Med Chem Lett, 2008).

Experiments:
[1] = biological target: Sodium-dependent serotonin transporter (Rattus norvegicus, UniProt P31652); assay: Displacement of [3H]citalopram from SERT in rat brain stem membrane; format: cell membranes
How it was run: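 [³H]Citalopram binding in previously frozen rat brain stem, buffer 50 mM Tris, 5 mM KCl, 120 mM NaCl. Incubation 60 min at 25 °C. Ki values derived from competition binding.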

[2] = biological target: Sigma non-opioid intracellular receptor 1 (Cavia porcellus, UniProt Q60492); assay: Displacement of [3H](+)-pentazocine from sigma 1 receptor in guinea pig brain membrane; format: cell membranes
How it was run: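 Tissue was previously frozen guinea pig brain minus cerebellum, incubated 120 min at 25 °C. Ki values derived from competition binding.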

[3] = biological target: Sodium-dependent dopamine transporter (Rattus norvegicus, UniProt P23977); assay: Displacement of [3H]WIN-35428 from DAT in rat striatum membrane; format: cell membranes
Transporter = Transporter (Rattus norvegicus, UniProt Q63380); assay: Displacement of [3H]nisoxetine from NET in rat frontal cortex membrane; format: cell membranes
How it was run: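 Assay used previously frozen rat frontal cortex with [³H]nisoxetine in 50 mM Tris, 5 mM KCl, 120 mM NaCl buffer. Incubated 180 min on ice. Ki values derived from competition binding.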

Rattus norvegicus [4] = species: Rattus norvegicus; assay: Selectivity ratio of Ki for rat brain stem SERT to Ki for rat striatum DAT; format: tissue-based
[5] = Selectivity ratio of Ki for rat brain stem SERT to Ki for guinea pig brain sigma 1 receptor
Rattus norvegicus [6] = species: Rattus norvegicus; assay: Selectivity ratio of Ki for rat brain stem SERT to Ki for rat frontal cortex NET; format: tissue-based

Sequence of Sigma non-opioid intracellular receptor 1 (Q60492 whole entry): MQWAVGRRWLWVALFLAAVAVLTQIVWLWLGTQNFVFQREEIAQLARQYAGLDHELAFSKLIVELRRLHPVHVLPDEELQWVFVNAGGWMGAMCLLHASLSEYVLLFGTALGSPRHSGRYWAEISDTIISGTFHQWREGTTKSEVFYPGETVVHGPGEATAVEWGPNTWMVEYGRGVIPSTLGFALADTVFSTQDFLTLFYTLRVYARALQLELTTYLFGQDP
Sequence of Sodium-dependent dopamine transporter (P23977 whole entry): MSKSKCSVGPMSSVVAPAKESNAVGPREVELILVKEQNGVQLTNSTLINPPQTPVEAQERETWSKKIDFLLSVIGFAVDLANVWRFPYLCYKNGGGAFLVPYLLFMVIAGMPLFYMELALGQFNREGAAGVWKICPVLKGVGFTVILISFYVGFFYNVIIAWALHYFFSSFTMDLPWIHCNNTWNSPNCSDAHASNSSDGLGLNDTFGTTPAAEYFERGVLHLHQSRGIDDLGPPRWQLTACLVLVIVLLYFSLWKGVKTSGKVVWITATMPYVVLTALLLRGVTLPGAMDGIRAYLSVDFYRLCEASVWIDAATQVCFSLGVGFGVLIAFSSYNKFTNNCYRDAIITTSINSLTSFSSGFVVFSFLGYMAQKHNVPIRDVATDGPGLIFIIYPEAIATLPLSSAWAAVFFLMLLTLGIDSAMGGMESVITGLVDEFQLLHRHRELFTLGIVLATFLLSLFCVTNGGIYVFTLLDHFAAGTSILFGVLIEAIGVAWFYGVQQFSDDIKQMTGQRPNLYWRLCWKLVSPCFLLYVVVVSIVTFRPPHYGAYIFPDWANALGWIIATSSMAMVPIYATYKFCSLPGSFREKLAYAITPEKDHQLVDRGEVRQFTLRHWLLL
Sequence of Transporter (Q63380 whole entry): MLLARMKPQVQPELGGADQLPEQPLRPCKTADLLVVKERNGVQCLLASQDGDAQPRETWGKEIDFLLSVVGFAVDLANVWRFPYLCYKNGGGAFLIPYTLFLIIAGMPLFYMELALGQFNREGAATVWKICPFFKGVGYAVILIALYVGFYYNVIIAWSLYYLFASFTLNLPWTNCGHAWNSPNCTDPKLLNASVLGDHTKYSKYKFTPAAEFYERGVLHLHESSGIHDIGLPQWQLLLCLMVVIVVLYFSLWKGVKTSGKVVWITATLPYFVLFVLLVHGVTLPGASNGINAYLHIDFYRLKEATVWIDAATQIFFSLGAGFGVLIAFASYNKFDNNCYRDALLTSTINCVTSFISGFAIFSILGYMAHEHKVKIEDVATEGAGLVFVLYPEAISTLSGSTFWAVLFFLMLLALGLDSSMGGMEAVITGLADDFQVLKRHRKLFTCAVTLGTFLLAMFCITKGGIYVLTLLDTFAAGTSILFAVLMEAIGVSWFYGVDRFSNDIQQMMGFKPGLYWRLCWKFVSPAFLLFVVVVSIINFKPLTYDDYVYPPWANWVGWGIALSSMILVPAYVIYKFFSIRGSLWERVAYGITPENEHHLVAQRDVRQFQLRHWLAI
Sequence of Sodium-dependent serotonin transporter (P31652 whole entry): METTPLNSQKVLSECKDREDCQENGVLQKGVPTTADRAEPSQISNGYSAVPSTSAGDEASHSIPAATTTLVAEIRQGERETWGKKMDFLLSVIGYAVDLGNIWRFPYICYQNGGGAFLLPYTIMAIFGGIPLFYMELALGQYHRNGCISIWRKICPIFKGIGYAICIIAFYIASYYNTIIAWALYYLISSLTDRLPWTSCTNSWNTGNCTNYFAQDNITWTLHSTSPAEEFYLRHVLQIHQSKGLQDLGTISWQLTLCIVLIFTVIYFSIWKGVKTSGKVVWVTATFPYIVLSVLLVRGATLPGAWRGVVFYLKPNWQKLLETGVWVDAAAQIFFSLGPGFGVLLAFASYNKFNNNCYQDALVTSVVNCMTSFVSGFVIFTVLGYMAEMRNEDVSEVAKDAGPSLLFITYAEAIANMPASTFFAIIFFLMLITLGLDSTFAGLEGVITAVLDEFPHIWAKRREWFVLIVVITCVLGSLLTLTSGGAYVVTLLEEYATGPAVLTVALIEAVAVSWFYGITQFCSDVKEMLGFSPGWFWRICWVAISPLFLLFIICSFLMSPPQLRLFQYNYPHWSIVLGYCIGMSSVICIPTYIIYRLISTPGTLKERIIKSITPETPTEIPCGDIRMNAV

In the case of `CC(=O)OC(CCN1CCN(CCCN(c2ccc(F)cc2)c2ccc(F)cc2)CC1)c1ccccc1` (stereo not given), the Ki [1] is reported as 204 nM, the Ki [2] is reported as 56.6 nM and the Ki [3] is reported as 4.28 nM. It also gave a Ki (Transporter) of 990 nM.

Compound `CCC(=O)OC(CCN1CCN(CCCN(c2ccc(F)cc2)c2ccc(F)cc2)CC1)c1ccccc1` (stereo not given) has a Ratio Ki (Rattus norvegicus [4]) of 49, a Ratio Ki [5] of 14 and a Ki [1] of 273 nM. For the same compound, the Ratio Ki (Rattus norvegicus [6]) was 269, the Ki [2] was 76 nM and the Ki [3] was 5.57 nM. For the same compound, the Ki (Transporter) was 1500 nM.

In the case of `CCC(=O)O[C@@H](Cc1ccccc1)CN1CCN(CCCN(c2ccc(F)cc2)c2ccc(F)cc2)CC1`, the Ki [1] is reported as 1040 nM, the Ki [2] is reported as 81.8 nM and the Ki [3] is reported as 15.1 nM.

`CCCN(CCC)CCc1ccc(OC)c(OCCc2ccccc2)c1` gave a Ki [1] greater than 10000 nM and a Ki [3] of 3620 nM.

For `O=C(CCCc1ccccc1)OC(CCN1CCN(CCCN(c2ccc(F)cc2)c2ccc(F)cc2)CC1)c1ccccc1` (stereo not given), the Ki [1] was 2190 nM, the Ki [2] was 246 nM and the Ki [3] was 51.3 nM. It also gave a Ki (Transporter) greater than 10000 nM.

For `C=CC(=O)OC(CCN1CCN(CCCN(c2ccc(F)cc2)c2ccc(F)cc2)CC1)c1ccccc1` (stereo not given), the Ki [1] was 318 nM, the Ki [2] was 87.3 nM and the Ki [3] was 6.71 nM. The Ki (Transporter) was 1950 nM.

With `C=CC(=O)O[C@@H](Cc1ccccc1)CN1CCN(CCCN(c2ccc(F)cc2)c2ccc(F)cc2)CC1` the Ki [1] was 660 nM, the Ki [2] was 45.5 nM and the Ki [3] was 3.26 nM. The Ki (Transporter) was 810 nM.

`CC(=O)O[C@@H](Cc1ccccc1)CN1CCN(CCCN(c2ccc(F)cc2)c2ccc(F)cc2)CC1` showed a Ki [1] of 835 nM, a Ki [2] of 75 nM and a Ki [3] of 21.7 nM.

Work on `O[C@@H](Cc1ccccc1)CN1CCN(CCCN(c2ccc(F)cc2)c2ccc(F)cc2)CC1` yielded a Ki [1] of 779 nM, a Ki [2] of 28.1 nM and a Ki [3] of 1.72 nM. It also gave a Ki (Transporter) of 766 nM.

In the case of `CCCC(=O)O[C@@H](Cc1ccccc1)CN1CCN(CCCN(c2ccc(F)cc2)c2ccc(F)cc2)CC1`, the Ki [1] is reported as 1680 nM, the Ki [2] is reported as 292 nM and the Ki [3] is reported as 33.5 nM.

`OC(CCN1CCN(CCCN(c2ccc(F)cc2)c2ccc(F)cc2)CC1)c1ccccc1` (racemic) showed a Ki [3] of 3.45 nM.

`O=C(Cc1ccccc1)OC(CCN1CCN(CCCN(c2ccc(F)cc2)c2ccc(F)cc2)CC1)c1ccccc1` (stereo not given) gave a Ratio Ki (Rattus norvegicus [4]) of 83, a Ratio Ki [5] of 9 and a Ki [1] of 1230 nM. For the same compound, the Ratio Ki (Rattus norvegicus [6]) was 184, the Ki [2] was 135 nM and the Ki [3] was 14.9 nM. The Ki (Transporter) was 2740 nM.

In the case of `Fc1ccc(C(OCCN2CCN(CCCc3ccccc3)CC2)c2ccc(F)cc2)cc1` [VANOXERINE], the Ki [2] is reported as 50.8 nM.

Work on `O[C@H](Cc1ccccc1)CN1CCN(CCCN(c2ccc(F)cc2)c2ccc(F)cc2)CC1` yielded a Ki [1] of 521 nM, a Ki [2] of 33.4 nM and a Ki [3] of 5.36 nM. The Ki (Transporter) was 2110 nM.

Compound `O=C(Cc1ccccc1)O[C@@H](Cc1ccccc1)CN1CCN(CCCN(c2ccc(F)cc2)c2ccc(F)cc2)CC1` has a Ratio Ki (Rattus norvegicus [4]) of 282, a Ratio Ki [5] of 13 and a Ki [1] of 1950 nM. It also gave a Ratio Ki (Rattus norvegicus [6]) of 243, a Ki [2] of 87.4 nM and a Ki [3] of 6.92 nM. The Ki (Transporter) was 1680 nM.

Compound `C[C@@H]1CN(CCCn2c3ccccc3c3ccccc32)C[C@H](C)N1` [RIMCAZOLE] has a Ki [3] of 97.7 nM.

`O=C(CCc1ccccc1)OC(CCN1CCN(CCCN(c2ccc(F)cc2)c2ccc(F)cc2)CC1)c1ccccc1` (stereo not given) showed a Ki [1] of 1300 nM, a Ki [2] of 235 nM and a Ki [3] of 36.6 nM.

Work on `CC(C)C(=O)OC(CCN1CCN(CCCN(c2ccc(F)cc2)c2ccc(F)cc2)CC1)c1ccccc1` (stereo not given) yielded a Ki [1] of 543 nM, a Ki [2] of 88.3 nM and a Ki [3] of 9.36 nM.
